Data reported in ChEMBL document CHEMBL4602616, “Design, synthesis and biological evaluation of novel indole-based oxalamide and aminoacetamide derivatives as tubulin polymerization inhibitors” (Bioorg Med Chem Lett, 2020).
Each block holds one molecule with its values, some of them ahead of it. Calls of active or inactive are those of the source. No cut-off for these calls is given here.

Legend:
HeLa [1] = assay: Antiproliferative activity against human HeLa cells assessed as reduction in cell growth after 48 hrs by MTT assay; format: functional, cell-based
Tubulin (Homo sapiens) [2] = molecular target: T1, Tubulin (Homo sapiens) (UniProt P68371+Q9H4B7+P0DPH7+P68366+Q13509+Q71U36+P04350+Q3ZCM7+P07437+P68363+Q9BQE3+Q6PEY2+Q13885+Q9BVA1+Q9BUF5); assay: Inhibition of tubulin polymerization in human HeLa cells assessed as disruption of alpha tubulin at 15 to 30 uM after 12 hrs by immunofluorescence based confocal microscopy; format: cell-based
Procedure, shortened: (§1)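 HeLa cells grown on glass coverslips, incubated with compound at 15 or 30 μM for 12 h, then fixed; α- and β-tubulin visualized by immunocytochemistry and confocal microscopy, compared with untreated cells.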

HeLa [3] = assay: Induction of cell cycle arrest in human HeLa cells assessed as accumulation at G0/G1 phase at 15 uM after 24 hrs by PI staining based flow cytometric analysis (reference value: 69.86%); format: functional
HeLa [4] = assay: Induction of cell cycle arrest in human HeLa cells assessed as accumulation at G2/M phase at 30 uM after 24 hrs by PI staining based flow cytometric analysis (reference value: 11.76%); format: functional
PC-3 = assay: Antiproliferative activity against human PC3 cells assessed as reduction in cell viability; format: functional, cell-based
HeLa [5] = assay: Induction of cell cycle arrest in human HeLa cells assessed as accumulation at S phase at 30 uM after 24 hrs by PI staining based flow cytometric analysis (reference value: 18.38%); format: functional
Tubulin (Homo sapiens) [6] = molecular target: T1, Tubulin (Homo sapiens); assay: Inhibition of tubulin polymerization in human HeLa cells assessed as microtubule spindle shrinkage around nucleus at 15 to 30 uM after 12 hrs by immunofluorescence based confocal microscopy; format: cell-based; procedure, shortened: as §1
HeLa [7] = assay: Induction of cell cycle arrest in human HeLa cells assessed as accumulation at G0/G1 phase at 7.5 uM after 24 hrs by PI staining based flow cytometric analysis (reference value: 69.86%); format: functional
HeLa [8] = assay: Induction of cell cycle arrest in human HeLa cells assessed as debris content at 7.5 uM after 24 hrs by PI staining based flow cytometric analysis (reference value: 0.05%); format: functional
Tubulin (Homo sapiens) [9] = molecular target: T1, Tubulin (Homo sapiens); assay: Inhibition of tubulin polymerization (unknown origin) at 10 uM relative to control; format: protein-complex assay
Procedure, shortened: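 In vitro tubulin polymerization measured with compounds at a final concentration of 10 μM; result given as percent inhibition.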

Tubulin (Homo sapiens) [10] = molecular target: T1, Tubulin (Homo sapiens); assay: Inhibition of tubulin polymerization in human HeLa cells assessed as cell membrane rounding at 15 to 30 uM after 12 hrs by immunofluorescence based confocal microscopy; procedure, shortened: as §1
HeLa [11] = assay: Induction of cell cycle arrest in human HeLa cells assessed as accumulation at G2/M phase at 15 uM after 24 hrs by PI staining based flow cytometric analysis (reference value: 11.76%); format: functional
HeLa [12] = assay: Induction of cell cycle arrest in human HeLa cells assessed as accumulation at S phase at 7.5 uM after 24 hrs by PI staining based flow cytometric analysis (reference value: 18.38%); format: functional
HeLa [13] = assay: Induction of cell cycle arrest in human HeLa cells assessed as debris content at 30 uM after 24 hrs by PI staining based flow cytometric analysis (reference value: 0.05%); format: functional
HeLa [14] = assay: Induction of cell cycle arrest in human HeLa cells assessed as accumulation of cells at G2/M phase after 24 hrs by PI-staining based flow cytometric analysis; format: functional
HeLa [15] = assay: Induction of cell cycle arrest in human HeLa cells assessed as accumulation at S phase at 15 uM after 24 hrs by PI staining based flow cytometric analysis (reference value: 18.38%); format: functional
HeLa [16] = assay: Induction of cell cycle arrest in human HeLa cells assessed as accumulation at G2/M phase at 7.5 uM after 24 hrs by PI staining based flow cytometric analysis (reference value: 11.76%); format: functional
HCT-116 = assay: Antiproliferative activity against human HCT116 cells assessed as reduction in cell viability; format: functional, cell-based
HeLa [17] = assay: Induction of cell cycle arrest in human HeLa cells assessed as accumulation at G0/G1 phase at 30 uM after 24 hrs by PI staining based flow cytometric analysis (reference value: 69.86%); format: functional
Tubulin (Homo sapiens) [18] = molecular target: T1, Tubulin (Homo sapiens); assay: Inhibition of tubulin polymerization in human HeLa cells assessed as disruption of beta tubulin at 15 to 30 uM after 12 hrs by immunofluorescence based confocal microscopy; format: cell-based; procedure, shortened: as §1
HeLa [19] = assay: Induction of cell cycle arrest in human HeLa cells assessed as debris content at 15 uM after 24 hrs by PI staining based flow cytometric analysis (reference value: 0.05%); format: functional
HeLa [20] = assay: Antiproliferative activity against human HeLa cells assessed as reduction in cell viability; format: functional, cell-based

Structure (SMILES): O=C(Nc1ccccc1)C(=O)Nc1c(C(=O)c2ccccc2)[nH]c2ccccc12
IC50 (HeLa [1]): 62.9 µM

Structure (SMILES): Cc1ccc2c(NC(=O)C(=O)Nc3ccccc3)c(C(=O)C3CC3)[nH]c2c1
IC50 (HeLa [1]): 82.3 µM

Structure (SMILES): O=C(Nc1ccncc1)C(=O)c1cn(Cc2ccc(Cl)cc2)c2ccccc12 [INDIBULIN]
IC50 (HeLa [20]): 0.115 µM

Structure (SMILES): COc1cc2c(c(OC)c1OC)-c1ccc(OC)c(=O)cc1[C@@H](NC(C)=O)CC2 [COLCHICINE]
IC50 (HeLa [1]): 0.03 µM | IC50 (HCT-116): 0.25 µM

Structure (SMILES): CC(=O)c1[nH]c2cc(Cl)ccc2c1NC(=O)C(=O)Nc1ccncc1
IC50 (HeLa [1]): 69.6 µM

Structure (SMILES): Cc1ccc2c(NC(=O)C(=O)Nc3ccncc3)c(C(=O)c3ccco3)[nH]c2c1
IC50 (HeLa [1]): 56.9 µM

Structure (SMILES): O=C(Nc1ccccc1)C(=O)Nc1c[nH]c2ccccc12
IC50 (HeLa [1]): 76.7 µM

Structure (SMILES): O=C(Nc1ccccc1)C(=O)Nc1c(C(=O)C2CC2)[nH]c2cc(Cl)ccc12
IC50 (HeLa [1]): > 100 µM

Structure (SMILES): O=C(Nc1ccccc1)C(=O)Nc1c(C(=O)C2CC2)[nH]c2ccccc12
IC50 (HeLa [1]): > 100 µM

Structure (SMILES): COc1ccc(C(=O)c2[nH]c3cc(Cl)ccc3c2NC(=O)CNc2ccc(F)cc2)cc1
IC50 (HeLa [1]): 16.7 µM | IC50 (PC-3): 21.8 µM | inhibition (Tubulin (Homo sapiens) [9]): 43% | IC50 (HCT-116): 18.2 µM

Structure (SMILES): COc1ccc(NCC(=O)Nc2c(C(=O)c3ccc(OC)cc3)[nH]c3ccccc23)cc1
IC50 (HeLa [1]): 16.2 µM | IC50 (PC-3): 43.7 µM | inhibition (Tubulin (Homo sapiens) [9]): 7% | IC50 (HCT-116): 46.9 µM

Structure (SMILES): O=C(Nc1ccncc1)C(=O)Nc1c(C(=O)c2ccccc2)[nH]c2ccccc12
IC50 (HeLa [1]): 85.3 µM

Structure (SMILES): CC(=O)c1[nH]c2ccccc2c1NC(=O)C(=O)Nc1ccncc1
IC50 (HeLa [1]): 62.4 µM

Structure (SMILES): O=C(Nc1ccncc1)C(=O)Nc1c[nH]c2ccccc12
IC50 (HeLa [1]): > 100 µM

Structure (SMILES): O=C(Nc1ccncc1)C(=O)Nc1c(C(=O)c2ccccc2)[nH]c2cc(Cl)ccc12
IC50 (HeLa [1]): > 100 µM

Structure (SMILES): O=C(Nc1ccncc1)C(=O)Nc1c(C(=O)c2ccco2)[nH]c2cc(Cl)ccc12
IC50 (HeLa [1]): 21.8 µM

Structure (SMILES): COc1ccc(C(=O)c2[nH]c3cc(Cl)ccc3c2NC(=O)CNc2cc(OC)c(OC)c(OC)c2)cc1
IC50 (HeLa [1]): > 100 µM

Continued, in another order:

IC50 (HeLa [1]): 55.2 µM
Structure (SMILES): Cc1ccc2c(NC(=O)C(=O)Nc3ccccc3)c(C(=O)c3ccccc3)[nH]c2c1

inhibition (Tubulin (Homo sapiens) [2]): Active | IC50 (HeLa [1]): 15.4 µM | IC50 (PC-3): 14.4 µM | inhibition (Tubulin (Homo sapiens) [6]): Active | inhibition (Tubulin (Homo sapiens) [9]): 46% | inhibition (Tubulin (Homo sapiens) [10]): Active | IC50 (HCT-116): 12 µM | inhibition (Tubulin (Homo sapiens) [18]): Active
Structure (SMILES): O=C(CNc1ccccc1)Nc1c(C(=O)c2ccccc2)[nH]c2cc(Cl)ccc12
Activity (HeLa [3]): 64.57% | Activity (HeLa [4]): 25.2% | Activity (HeLa [5]): 10.56% | Activity (HeLa [7]): 68.1% | Activity (HeLa [8]): 0.04% | Activity (HeLa [11]): 20.7% | Activity (HeLa [12]): 17.7% | Activity (HeLa [13]): 0.07% | Activity (HeLa [14]): Dose-dependent effect | Activity (HeLa [15]): 14.73% | Activity (HeLa [16]): 14.2% | Activity (HeLa [17]): 64.24% | Activity (HeLa [19]): 0%

IC50 (HeLa [1]): 75.1 µM
Structure (SMILES): Cc1ccc2c(NC(=O)C(=O)Nc3ccncc3)c(C(=O)c3ccccc3)[nH]c2c1

IC50 (HeLa [1]): 27.9 µM
Structure (SMILES): COc1ccc(C(=O)c2[nH]c3ccccc3c2NC(=O)CNc2ccccc2C)cc1

IC50 (HeLa [1]): > 100 µM
Structure (SMILES): Cc1ccc2c(NC(=O)C(=O)Nc3ccncc3)c(C(=O)C3CC3)[nH]c2c1

IC50 (HeLa [1]): > 100 µM
Structure (SMILES): COc1cc(NCC(=O)Nc2c(C(=O)c3ccccc3)[nH]c3cc(Cl)ccc23)cc(OC)c1OC

IC50 (HeLa [1]): 80.7 µM
Structure (SMILES): O=C(Nc1ccncc1)C(=O)Nc1c(C(=O)C2CC2)[nH]c2cc(Cl)ccc12

IC50 (HeLa [1]): > 100 µM
Structure (SMILES): O=C(Nc1ccncc1)C(=O)Nc1c(C(=O)C2CC2)[nH]c2ccccc12

IC50 (HeLa [1]): 31.1 µM
Structure (SMILES): Cc1ccc(C(=O)c2[nH]c3ccccc3c2NC(=O)CNc2ccccc2C)cc1

IC50 (HeLa [1]): > 100 µM
Structure (SMILES): CC(=O)c1[nH]c2cc(C)ccc2c1NC(=O)C(=O)Nc1ccncc1

IC50 (HeLa [1]): 18.3 µM | IC50 (PC-3): 15.8 µM | inhibition (Tubulin (Homo sapiens) [9]): 29% | IC50 (HCT-116): 20.4 µM
Structure (SMILES): COc1ccc(C(=O)c2[nH]c3cc(Cl)ccc3c2NC(=O)CNc2ccc(C)cc2)cc1

IC50 (HeLa [1]): 56.8 µM
Structure (SMILES): O=C(Nc1ccncc1)C(=O)Nc1c(C(=O)c2ccco2)[nH]c2ccccc12

IC50 (HeLa [1]): 29.2 µM
Structure (SMILES): O=C(Nc1ccccc1)C(=O)Nc1c(C(=O)c2ccccc2)[nH]c2cc(Cl)ccc12
